Vif inh – inhibitors of HIV Vif. HEK293T cells, Vif self-association by quenched fluorescence, imaging, 24 h. AID 602346. inhibition, % at 7.49 µM. actives 0.35% (n = 340,000); in the data active = inhibition above about 50%, passing the limit was not always enough
CDK5 inh – inhibitors of human CDK5/p35 kinase; AID 488839; Recombinant CDK5/p35, ADP-Glo luminescence, 60 min; Q00535+Q15078; actives 0.01% (n = 330,000); inhibition, % at 10 µM;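 active = highest replicate inhibition of at least 50% and at least 75% of replicates reaching 50%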
Target sequence (Q00535 whole entry, looked up): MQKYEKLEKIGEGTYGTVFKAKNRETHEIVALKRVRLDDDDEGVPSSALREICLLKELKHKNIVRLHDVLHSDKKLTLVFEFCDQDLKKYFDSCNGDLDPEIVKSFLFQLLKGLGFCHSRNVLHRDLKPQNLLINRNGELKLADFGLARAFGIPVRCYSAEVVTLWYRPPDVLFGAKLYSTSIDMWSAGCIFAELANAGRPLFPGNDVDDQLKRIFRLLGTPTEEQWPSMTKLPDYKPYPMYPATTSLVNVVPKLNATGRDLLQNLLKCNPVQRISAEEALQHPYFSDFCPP
Target sequence (Q15078 whole entry, looked up): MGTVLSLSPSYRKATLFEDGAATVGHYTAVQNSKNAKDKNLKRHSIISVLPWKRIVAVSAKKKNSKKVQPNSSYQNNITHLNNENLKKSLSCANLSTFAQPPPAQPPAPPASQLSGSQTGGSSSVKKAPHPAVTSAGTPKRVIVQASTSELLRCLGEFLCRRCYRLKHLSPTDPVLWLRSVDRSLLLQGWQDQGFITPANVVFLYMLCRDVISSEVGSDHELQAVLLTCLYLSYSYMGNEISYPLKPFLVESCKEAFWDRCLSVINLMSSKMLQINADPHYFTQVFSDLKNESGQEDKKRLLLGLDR
CAL PDZ FP-1 – blocks peptide binding to the human CAL PDZ domain. inhibition, % at 24.9 µM. Q9HD26. purified CAL PDZ, TMR-peptide fluorescence polarization, 1 h. actives 0.92% (n = 300,000);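 active = mean inhibition of at least 30% with at least half of replicates also reaching 30%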
Glyco luc inh – blocks N-linked glycosylation in D54 reporter cells; D54 ERlucT glycosylation luciferase reporter, 24 h; percent of 100 nM tunicamycin response; actives 0.23% (n = 360,000); reporter increase, % at 12.5 µM;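 active = mean luciferase reporter signal, scaled so untreated is 0 and the glycosylation-blocking control 100, at or above a set limit in every replicate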;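 also: luciferase carries N-glycosylation sites so blocking glycosylation raises the light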
PvdQ acylase – blocks Pseudomonas aeruginosa PvdQ acylase activity | inhibition, % at 10 µM | actives 0.063% (n = 340,000) | purified PvdQ acylase, fluorescence plate reader; in the data active = inhibition above about 30%, passing the limit was not always enough
CAL PDZ FP-2 – blocks peptide binding to human CAL PDZ domain; Q9HD26; purified CAL PDZ, TMR-peptide fluorescence polarization, 1 h; inhibition, % at 20 µM; actives 0.02% (n = 330,000); AID 504414;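 active = highest replicate inhibition of at least 40%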
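Control set: unlabelled peptide and DMSO controls / Material: purified CerCALP PDZ construct / Timing: 1 h incubation at room temperature before polarization reading / Doses: 20 µM, one dose / Detection: fluorescence polarization (mP)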
Of the large screens only hits and unclear results are named; the others gave an inactive call; ! = not active in a repeat. This is a sample that favours compounds with a hit; in the whole collection about 1.4% have one here.

CCOC(=O)C1(CCOc2ccccc2)CCN(Cc2ccc(C)o2)CC1	CAL PDZ FP-1 53
COCCN(C(=O)c1ccc(N2C(=O)c3ccccc3C2=O)cc1)c1c(N)n(CC(C)C)c(=O)[nH]c1=O	none
COc1ccc(OC(C)C(=O)NCc2cccnc2)cc1 (stereo unspecified)	CAL PDZ FP-1 46 (no result: CAL PDZ FP-2)
Cc1nc(SCCC(=O)O)c2cc(-c3ccccc3)sc2n1	CAL PDZ FP-1 55
COc1ncccc1-c1cc2nc(NCCCN(C)C)n(C)c(=O)c2s1	none (no result: CDK5 inh, CAL PDZ FP-1, PvdQ acylase, CAL PDZ FP-2)
Cc1noc(C)c1CSc1nc2[nH]ncc2c(=O)n1-c1ccccc1	Glyco luc inh 42 (no result: Vif inh)
COc1ccc(C(=O)NCC(=O)OCC(=O)Nc2sccc2C#N)cc1OC	CAL PDZ FP-1 61
Cc1c(NC2=CC(=O)CC(C)(C)C2)c(=O)n(-c2ccccc2)n1C	CAL PDZ FP-1 31
Cc1ccc(S(=O)(=O)N2CCOC2CNC(=O)C(=O)NCCc2ccccc2)cc1 (stereo unspecified)	CAL PDZ FP-1 33.2
Cc1ccc(O)c(C(=O)C=Cc2ccccc2)c1	Glyco luc inh 30
CCOC(=O)c1ccc(N2C(=O)C(C)=C(C)C2=O)cc1	PvdQ acylase 38
COc1ccc(N/C=C/C(=O)c2cc(OC)c(OC)c(OC)c2)cc1	Glyco luc inh 38
C[C@H](CO)N1C[C@H](C)[C@@H](CN(C)C(=O)Nc2ccc(C(F)(F)F)cc2)Oc2ccc(NC(=O)Cc3ccccc3)cc2C1=O	none
O=C(NCCS(=O)(=O)N1CCN(c2cccc(Cl)c2)CC1)c1ccco1	none
CCOC(=O)CSc1nnc(-c2ccc3ncccc3c2)n1C	CAL PDZ FP-1 active
COc1ccc(CCNc2nc(-c3ccccn3)cs2)cc1OC	CAL PDZ FP-1 49
COc1cc([N+](=O)[O-])ccc1-c1ccc(/C=N\n2cnnc2)o1	Vif inh 177
O=C(CN1CCN(c2ccc(O)cc2)CC1)Nc1ccc2c(c1)OCCCO2	none
Cc1ccc(N2C(=O)CC(N(O)C3CC(=O)N(c4ccc(C)cc4)C3=O)C2=O)cc1 (stereo unspecified)	CAL PDZ FP-1 59
O=S(=O)(c1ccccc1)n1ccc2ccccc21	CAL PDZ FP-1 47
COc1ccccc1-c1csc(C(NC(C)=O)c2cccc(F)c2)n1 (stereo unspecified)	Glyco luc inh 33 (no result: CDK5 inh, CAL PDZ FP-1, PvdQ acylase, CAL PDZ FP-2)
CCN(CC)c1ccc2cc(-c3nc4ccccc4[nH]3)c(=O)oc2c1	none (no result: Vif inh, CAL PDZ FP-1)
Cc1ccc(C(=O)NC(C)C2CC3CCC2C3)c(C)c1 (stereo unspecified)	none
Cc1ccc(C2(C)NC(=O)N(CC(=O)Nc3ccc(Cl)c(S(=O)(=O)N4CCCCC4)c3)C2=O)cc1 (stereo unspecified)	none
CC(=O)NCCNC(=O)C1(C)Cc2c(-c3cccc(C(F)(F)F)c3)ccnc2O1 (stereo unspecified)	none (no result: CDK5 inh, CAL PDZ FP-1, PvdQ acylase, CAL PDZ FP-2)
CN(C)c1ccc(/C=C/C(=O)c2ccc3c(c2)OCO3)cc1	Vif inh active (no result: CAL PDZ FP-1)
CCCS(=O)(=O)NC(=O)C1(C)CCCN(C(=O)c2ccco2)C1 (stereo unspecified)	none (no result: CDK5 inh, CAL PDZ FP-1, PvdQ acylase, CAL PDZ FP-2)
COCCN(C(=O)CSc1nc2ccccc2s1)c1c(N)n(Cc2ccccc2)c(=O)[nH]c1=O	CAL PDZ FP-1 99
Cc1cc(C)c(S(=O)(=O)NCc2ccc3c(c2)OCO3)cc1C	none
Cc1ccc(CN2CC(N3CCN(C)CC3)CS2(=O)=O)cc1 (stereo unspecified)	none (no result: Vif inh, CDK5 inh, CAL PDZ FP-1, PvdQ acylase, CAL PDZ FP-2)
CC(C)(C)[C@H]1C=C(C(=O)NCc2nc3ccccc3[nH]2)O[C@@H](OCc2ccc(CO)cc2)C1	none
Cn1c(=O)c(=O)n(C)c2cc([N+](=O)[O-])c([N+](=O)[O-])cc21	none
COc1ccc(Cl)cc1S(=O)(=O)N1CCN(C(=O)c2ccco2)CC1	none
CC(C)(CO)NC(=O)c1ccc2nc(Cc3cccc(Cl)c3)oc2c1	none
CN(Cc1nc2ccccc2c(=O)[nH]1)C(=O)c1cc(C2CC2)nn1-c1ccccc1	none
O=C(CCc1ccccc1)Nc1ccccc1	Vif inh 55
CC(OC(=O)CCCN=C1NS(=O)(=O)c2ccccc21)C(=O)Nc1ccccc1[N+](=O)[O-] (stereo unspecified)	none
O=C(O)CSc1nc2c(c(C(F)(F)F)n1)CCCC2	CAL PDZ FP-1 78.0!
C=CCOc1ccc(Br)cc1CNCCO	CAL PDZ FP-1 98
Cc1nnc2sc(SCC(=O)Nc3cccc(Cl)c3)nn2c1=O	CAL PDZ FP-1 99
COC(=O)c1ccc(-c2nc3ccccc3[nH]2)cc1	PvdQ acylase 40
Cc1ccc2nc(-c3ccc(Br)cc3)cc(C(=O)NCC3CCCO3)c2c1 (stereo unspecified)	none (no result: CDK5 inh, CAL PDZ FP-1, PvdQ acylase, CAL PDZ FP-2)
Cc1ccc(O)c(NC(=O)/C=C/C(=O)O)c1	none
COc1ccc(C(=O)/C=C/Nc2cccc(C)n2)cc1OC	Vif inh 60
Cc1ccc(Nc2nc(NCC3CCCO3)nc(N)c2[N+](=O)[O-])cc1C (stereo unspecified)	CAL PDZ FP-1 31 (no result: CDK5 inh)
O=C1c2ccccc2C(Nc2ccc(S(=O)(=O)N3CCOCC3)cc2)N1c1ccccn1 (stereo unspecified)	Vif inh 52.1 (no result: CAL PDZ FP-1)
N#Cc1ccc(CSc2nc(N)cc(N)n2)cc1	CAL PDZ FP-1 72
CCOC(=O)CNc1ncc(C(F)(F)F)cc1Cl	none
CCN(CC)C(=O)C1=C(C)N(Cc2ccc(OC)cc2)C(=O)C(CC(=O)NC2CCCCC2)C1 (stereo unspecified)	none (no result: CDK5 inh, CAL PDZ FP-1, PvdQ acylase, CAL PDZ FP-2)
Cc1ccc(/C=N/c2sc3c(c2C#N)CCCCC3)o1	none
CCc1c(C)sc(NC(=O)Cc2ccccc2C)c1C(=O)N1CCOCC1	none
COc1ccc(-c2nnc(SCC(=O)O)n2Cc2ccccc2)cc1	CAL PDZ FP-1 57
CC(=O)Nc1ccc(Oc2nc(-c3cccnc3)nc3sc4c(c23)CCCC4)cc1	CAL PDZ FP-1 67.2
CCCN1CCN(C(=O)C(C)n2nc(C)c3sc4ccccc4c3c2=O)CC1 (stereo unspecified)	none
CN(CC(=O)N1CCN(Cc2ccccc2)CC1)C(=O)Cc1cccc2ccccc12	none (no result: CAL PDZ FP-1)
CCNC(=O)NC(=O)C(C)OC(=O)c1ccc(SC)cc1OC (stereo unspecified)	none
CCOC(=O)c1oc2ccccc2c1COC(=O)C(C)NC(=O)c1ccco1 (stereo unspecified)	none
Nc1nc(Nc2ccccc2)sc1C(=O)c1ccccc1	CDK5 inh 82, Glyco luc inh 29 (no result: CAL PDZ FP-1)
Cc1ccc(C(=O)N2[C@@H]3CN(C)C(=O)[C@@]2(Cc2ccccc2)[C@H]2C(=O)N(Cc4ccccc4)C(=O)[C@@H]32)cc1	none
COc1ccc(C=CC(=O)c2c(OC)cc(OC)c(OC)c2O)cc1	Glyco luc inh 29
CC(Sc1ccccc1)C(=O)N/N=C/c1ccccc1 (stereo unspecified)	none
CN1CCN(CCNC(=O)c2ccc(CS(=O)c3ccc(Br)cc3)o2)CC1 (stereo unspecified)	none (no result: CDK5 inh, CAL PDZ FP-1, PvdQ acylase, CAL PDZ FP-2)
CCOC(=O)CC(C#N)c1cn(C)c2ccccc12 (stereo unspecified)	PvdQ acylase 38

From PubChem BioAssay
